Screens as filed in PubChem BioAssay.
Shown are actives, neighbours in structure and some others; about 2.2% of the full set was active somewhere.
ARFGAP1 inh – inhibitors of rat ARFGAP1 | AID 651572 | actives 0.26% (n = 360,000) | Arfgap1-stimulated ARF1 GTP hydrolysis, GDP FP detection | inhibition, % at 16.5 µM;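 active = inhibition above a per-plate limit, mean inhibition of low control wells plus 3 SD, cut at about 25% in these data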;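 note: 0% = DMSO wells with enzyme and 100% = wells lacking Arfgap1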
Target sequence (Q62848 1-136 limits assumed): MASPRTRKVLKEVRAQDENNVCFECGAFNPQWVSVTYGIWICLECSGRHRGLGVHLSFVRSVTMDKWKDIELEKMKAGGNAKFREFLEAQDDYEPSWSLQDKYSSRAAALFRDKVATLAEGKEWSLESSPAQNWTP
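system = rat Arfgap1 catalytic domain, aa 1-136 | technique = FP, GDP Alexa 633 tracer displaced from anti-GDP antibody, 620/688 nm | compound = one concentration, 16.5 µM, DMSO 1.26% | medium = HEPES-based buffer, pH 7.5 | timing = compound-enzyme preincubation 20 min, reaction 120 min, detection 60 min, 25 °C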
rCAG binder-1 – binds r(CAG) RNA repeats; actives 1.3% (n = 370,000); inhibition, % at 3 µM; r(CAG) RNA repeat, TO-PRO-1 dye displacement fluorescence;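 active = inhibition above the plate cutoff, the mean of all test compounds on that plate plus 3 SD, cut at about 35% in these data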;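 note: 0% = DMSO alone and 100% = 100 µM mitoxantrone as full dye displacement; higher means more dye released from RNA so lower well fluorescence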
NadD inh – blocks S. aureus nicotinate mononucleotide adenylyltransferase | purified NadD enzyme, colorimetric absorbance read-out | inhibition, % at 20 µM | actives 0.78% (n = 360,000); in the data active = inhibition above about 26%
ASAP1 GAP inh – ASAP1 ArfGAP inhibition. Q9ULH1. ASAP1-stimulated ARF1 GTP hydrolysis, GDP FP detection. inhibition, % at 16.5 µM. actives 0.19% (n = 360,000); in the data active = inhibition above about 25%;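 note: 0% = vehicle with enzyme and substrate and 100% = no enzyme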
Target sequence (Q9ULH1 325-724 limits assumed): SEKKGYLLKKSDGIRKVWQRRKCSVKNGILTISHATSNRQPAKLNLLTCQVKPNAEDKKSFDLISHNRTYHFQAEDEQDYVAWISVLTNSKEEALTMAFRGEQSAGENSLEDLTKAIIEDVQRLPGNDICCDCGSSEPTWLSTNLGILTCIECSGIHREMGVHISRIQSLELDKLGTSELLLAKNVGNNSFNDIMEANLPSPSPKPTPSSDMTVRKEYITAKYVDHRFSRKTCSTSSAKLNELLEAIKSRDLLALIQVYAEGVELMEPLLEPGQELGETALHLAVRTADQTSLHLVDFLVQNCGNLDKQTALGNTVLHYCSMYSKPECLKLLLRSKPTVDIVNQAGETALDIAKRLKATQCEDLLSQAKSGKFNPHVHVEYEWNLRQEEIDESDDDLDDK
rCAG bind conf – r(CAG) RNA repeat binding, confirmation. shares compounds with rCAG binder-1. TO-PRO-1 dye displacement fluorescence. inhibition, % at 3 µM. actives 70% (n = 4,300);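 active = inhibition above a per-plate cutoff, the mean inhibition of sample wells plus 3 SD, cut at about 35% in these data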;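 note: loss of TO-PRO-1 fluorescence as compound displaces dye from 1x1 AA loop RNA; 0% = DMSO only wells and 100% = 100 µM mitoxantrone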
dCAG dye counter – counter-screen for rCAG RNA binders: DNA CAG dye complex inhibitors. shares compounds with rCAG binder-1. d(CAG) DNA oligo TO-PRO-1 dye displacement, fluorescence. inhibition, % at 3 µM. actives 94% (n = 4,300). AID 652068;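 active = inhibition above its plate's cutoff, the mean test-well inhibition plus 3 SD, cut at about 4.8% in these data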;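 note: 0% = DNA dye mix with DMSO and 100% = 100 µM mitoxantrone; hits displace the dye from DNA and so lower well fluorescence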
dCAG dye DR – DNA CAG dye complex inhibition, dose response counter-screen; IC50, µM; DNA CAG/GTC duplex TO-PRO-1 dye displacement fluorescence; actives 20% (n = 250); AID 686960; shares compounds with rCAG binder-1; in the data active = IC50 below about 10 µM
dCAG DNA bind – DNA CAG dye complex inhibition, late stage dose response; shares compounds with rCAG binder-1; d(CAG) DNA duplex TO-PRO-1 dye displacement, fluorescence; IC50, µM; actives 80% (n = 30); AID 720649
rCAG binder-2 – molecules binding r(CAG) RNA repeats, late stage dose response; shares compounds with rCAG binder-1; r(CAG) RNA TO-PRO-1 dye displacement, fluorescence; IC50, µM; actives 100% (n = 30); AID 720651
* = called active by the depositor; i = inactive; / = not tested or not shown. Unless noted, the rule behind the calls is not given here.

SMILES	ARFGAP1 inh	rCAG binder-1	NadD inh	ASAP1 GAP inh	rCAG bind conf	dCAG dye counter	others
O=C(O)c1cccc2c1NC(c1cccc([N+](=O)[O-])c1)C1CC(Sc3ccccc3[N+](=O)[O-])C(Cl)C21 (stereo unspecified)	-8	76*	60*	0	92*	74*
CCCCN1C(=O)/C(=C\c2ccco2)C(=O)N(CCc2ccccc2)C1=O	4	27	14	-5	/	/
C=CCN1C(=O)NC(=O)/C(=C/c2cccn2C)C1=O	-6	5	4	-7	/	/
O=C(NCCN1CCC2(CC1)C(=O)NCN2c1ccccc1)c1cccc(F)c1	0	2	/	3	/	/
O=C1NC(=O)N(Cc2ccccc2)C(=O)/C1=C\c1ccco1	-10	48*	10	9	35*	11*
CC1=C(O)C(=O)C=C2C1=CC=C1C2(C)CCC2(C)C3CC(C)(C(=O)O)CCC3(C)CCC12C (stereo unspecified)	3	50*	47*	-16	41*	9.5*
Cn1cccc1/C=C1\C(=O)NC(=O)N(Cc2ccccc2)C1=O	0	40*	-1	5	7	2
Cc1ccc(OC(=O)N(C)C[C@@H]2OCc3ccccc3-c3c(n(C)c4ccccc34)C(=O)N([C@H](C)CO)C[C@H]2C)cc1	-1	8	/	3	/	/
O=C(O)c1cc(S(=O)(=O)N2CC3CC(C2)c2cccc(=O)n2C3)ccc1F (stereo unspecified)	-1	1	/	1	/	/
O=C1NC(=O)N(c2ccccc2)C(=O)/C1=C\c1ccc([N+](=O)[O-])s1	-1	43*	/	-10	45*	18*
COP(=S)(OC)Oc1ccc(Sc2ccc(OP(=S)(OC)OC)cc2)cc1	4	39*	22	7	19	7.6*
CCCCC(=O)N/N=C/c1c(O)n(Cc2ccco2)c(=O)[nH]c1=O	3	16	4	2	/	/
O=C(NCCN1CCC2(CC1)C(=O)NCN2c1ccccc1)c1cccnc1Cl	3	1	/	16	/	/
COc1ccc(N2C(=O)NC(=O)/C(=C\c3ccccc3[N+](=O)[O-])C2=O)cc1	-3	7	4	-8	/	/
O=C(N/N=C1/CN2CCC1CC2)c1cc2ccccc2cc1O	-3	49*	9	-4	7	2
O=C1NC(=O)N(Cc2ccc(F)cc2)C(=O)/C1=C\C=C\c1ccco1	13	52*	13	17	18	7.6*
Nc1ccc(Sc2ccc(N)cc2)cc1	2	4	3	5	/	/
O=C(O)Cn1cc(/C=C2\C(=O)NC(=O)N(Cc3ccco3)C2=O)c2ccccc21	-8	45*	6	4	62*	23*
COc1ccc(CN2C(=O)NC(=O)/C(=C/c3ccoc3)C2=O)cc1	-2	53*	10	-7	45*	17*
Cn1cccc1/C=C1/C(=O)NC(=S)N(Cc2ccc(F)cc2)C1=O	9	74*	45*	7	51*	30*
CCOc1ccc(/C=C2/C(=O)NC(=O)N(CCc3ccc(F)cc3)C2=O)cc1	-10	35*	4	-1	3	2
CC(C)c1ccc(N2C(=O)NC(=O)/C(=C/C=C/c3ccco3)C2=O)cc1	13	54*	8	2	29	9.4*
CCCCN1C(=O)/C(=C/c2ccc(N(C)C)cc2)C(=O)N(Cc2ccco2)C1=O	-7	54*	34*	-6	33	10*
Cc1cc(C)cc(N2C(=O)NC(=O)/C(=C\C=C\c3ccco3)C2=O)c1	8	39*	6	5	15	7.7*
Cc1ccc(N2C(=O)NC(=O)/C(=C\c3cn(CC(=O)O)c4ccccc34)C2=O)cc1	0	9	-5	8	/	/
SMILES	ARFGAP1 inh	rCAG binder-1	NadD inh	ASAP1 GAP inh	rCAG bind conf	dCAG dye counter	others
O=C(NC1CN2CCC1CC2)c1ccc(Cl)cc1 (stereo unspecified)	2	0	/	-7	/	/
COC(=O)C1=C(c2ccc(F)cc2OCc2ccccc2)C[C@@H]2CC[C@H]1N2C(=O)N1CCC(O)CC1	/	/	3	/	/	/
CCCCN1C(=O)/C(=C/C=C/c2ccco2)C(=O)NC1=S	-11	76*	4	0	66*	26*	dCAG dye DR=3.1*;dCAG DNA bind=3.1*;rCAG binder-2=1.4*
CC(C)CN1Cc2cc(-c3cccc(F)c3)ccc2-n2nncc2C1	-1	3	-3	-8	/	/
COc1cc(O)c2c(c1)/C=C/C[C@H](O)[C@H](O)C(=O)CCC[C@H](C)OC2=O	-6	1	-2	9	/	/
COc1ccc(CN2C(=O)NC(=O)/C(=C/c3ccc(OC)c(OC)c3OC)C2=O)cc1	5	19	9	-6	/	/
CN1C(=O)NC(=O)/C(=C/c2ccc([N+](=O)[O-])s2)C1=O	-7	19	13	12	/	/
N#CCC[C@@H]1CC[C@]2(CCCN(Cc3ccncc3)C2)O1	/	1	/	/	/	/
Cc1ccc(N2C(=O)NC(=O)/C(=C/C=C/c3ccco3)C2=O)cc1	-3	29	5	-8	/	/
CC/C(=N\NC(=O)c1ccccc1O)c1c(O)n(C2CCCCC2)c(=O)[nH]c1=O	10	59*	5	3	72*	29*	dCAG dye DR=2.8*;dCAG DNA bind=2.4*;rCAG binder-2=0.99*
Cn1cccc1/C=C1/C(=O)NC(=O)N(Cc2ccccc2)C1=O	1	49*	2	5	5	4
Nc1ccc2ccc3cccc[n+]3c2c1	0	i	27	-3	/	/
COc1cc(/C=C2\C(=O)NC(=O)N(CCc3ccc(F)cc3)C2=O)ccc1O	8	43*	1	-5	5	1
O=C1C2CC=CCC2C(=O)N1SC(Cl)(Cl)Cl (stereo unspecified)	-12	5	/	0	/	/
N/C(=N\N=C/c1ccc(-c2ccc(O)c(C(=O)O)c2)o1)N[N+](=O)[O-]	1	58*	4	2	67*	28*
O=C1NC(=O)N(Cc2ccco2)C(=O)/C1=C/c1cccn1CCOc1ccccc1Cl	-24	49*	13	-6	11	5.7*
C=CCN1C(=O)/C(=C/c2cc(C)n(-c3ccccn3)c2C)C(=O)NC1=S	-5	6	1	5	/	/
COc1ccc(CN2C(=O)NC(=O)/C(=C/c3cc(OC)c(OC)c(OC)c3)C2=O)cc1	-4	15	3	3	/	/
Cc1cc2c(C(C)C)c(O)c(O)c(C=O)c2c(O)c1-c1c(C)cc2c(C(C)C)c(O)c(O)c(C=O)c2c1O	-15	97*	50*	-9	94*	81*
